Test results as given in ChEMBL document CHEMBL3272087, “Antifertility agents. 12. Structure-activity relationship of 3,4-diphenylchromenes and -chromans” (1976).
Calls of active or inactive are those of the source. The calls are words filed in the database; no cut-off is given here.

Assays:
Rattus norvegicus [1] = test: Antifertility activity in pregnant female albino rat assessed as implantation in both uterine horns on day 10 of pregnancy at 20 mg/kg/day, po for 5 days; type: functional, organism-based
Procedure, shortened: (§1)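 Mated rats of proven fertility; day 1 = sperm-positive vaginal smear. Compound macerated with gum acacia, given orally days 1-5, five animals per group; initial dose 20 mg/kg/day unless stated otherwise. Uterine horns examined on day 10; scored positive only when implantations totally absent in both horns.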

Rattus norvegicus [2] = test: Estrogenic activity in immature female rat assessed as vaginal opening at 10 mg/kg, po bid for 3 days; type: functional, organism-based; set-up: dose 10 mg/kg
Procedure, shortened: (§2)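 Immature female rats, 25-30 g, scored for presence or absence of vaginal opening. Failure to induce opening was taken as complete absence of estrogenic activity.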

Rattus norvegicus [3] = test: Estrogenic activity in immature female rat assessed as mixture of leukocytes, epithelial cells and proestrus smear with nucleated and cornified cells at 10 mg/kg, po bid for 3 days; type: functional, organism-based; set-up: dose 10 mg/kg; details: Epithelial cell
Procedure, shortened: (§3)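 Immature female rats, 25-30 g. Vaginal smear scored as + (leucocytes with epithelial cells), ++ (proestrus, nucleated or nucleated plus cornified cells) or +++ (estrus, cornified cells only). Estrone used as standard.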

Rattus norvegicus [4] = test: Estrogenic activity in immature female rat assessed as uterine weight on day 4 at 10 mg/kg, po bid for 3 days (reference value: 13.6 +/- 0.8 mg); type: functional
Rattus norvegicus [5] = test: Antifertility activity in po dosed pregnant female albino rat assessed as absence of implantation in both uterine horns on day 10 of pregnancy compound administered for 5 days; type: functional; procedure, shortened: as §1
Rattus norvegicus [6] = test: Estrogenic activity in immature female rat assessed as diestrus smear with leukocytes and mixture of leukocytes,epithelial cells at 10 mg/kg, po bid for 3 days; type: functional, organism-based; set-up: dose 10 mg/kg; procedure, shortened: as §3
Rattus norvegicus [7] = test: Estrogenic activity in immature female rat assessed as mixture of leukocytes,epithelial cells and estrus smear with cornified cells at 10 mg/kg, po bid for 3 days; type: functional, organism-based; set-up: dose 10 mg/kg; procedure, shortened: as §3
Rattus norvegicus [8] = test: Estrogenic activity in immature female rat assessed as diestrus smear with leukocytes at 10 mg/kg, po bid for 3 days; type: functional, organism-based; set-up: dose 10 mg/kg; procedure, shortened: as §3
Rattus norvegicus [9] = test: Estrogenic activity in immature female rat assessed as vaginal opening at 5 mg/kg, po bid for 3 days; type: functional, organism-based; set-up: dose 5 mg/kg; procedure, shortened: as §2
Rattus norvegicus [10] = test: Estrogenic activity in immature female rat assessed as uterine weight on day 4 at 5 mg/kg, po bid for 3 days (reference value: 13.6 +/- 0.8 mg); type: functional
Rattus norvegicus [11] = test: Estrogenic activity in immature female rat assessed as mixture of leukocytes and epithelial cells at 10 mg/kg, po bid for 3 days; type: functional, organism-based; set-up: dose 10 mg/kg; details: Epithelial cell; procedure, shortened: as §3
Rattus norvegicus [12] = test: Estrogenic activity in immature female rat assessed as diestrus smear with leukocytes and proestrus smear with nucleated and cornified cells at 5 mg/kg, po bid for 3 days; type: functional, organism-based; set-up: dose 5 mg/kg; procedure, shortened: as §3

| SMILES | Activity (Rattus norvegicus [1]) | Activity (Rattus norvegicus [2]) | Activity (Rattus norvegicus [4]) [mg] | ED100 (Rattus norvegicus [5]) [mg/kg] | other results |
| --- | --- | --- | --- | --- | --- |
| COc1ccc2c(c1)OC(C)(C)C(c1ccccc1)=C2c1ccc(O)cc1 | inactive | Active | 49.2 | – | Activity (Rattus norvegicus [3]): Active |
| Cc1ccc2c(c1)[C@@H](c1ccccc1)[C@@H](c1ccccc1)CO2 (relative stereo) | inactive | – | – | – | – |
| Cc1ccc2c(c1)[C@H](c1ccccc1)[C@@H](c1ccccc1)CO2 (relative stereo) | inactive | – | – | – | – |
| COc1ccc2c(c1)OC(C)(C)[C@@H](c1ccccc1)[C@H]2c1ccc(OCCN2CCCC2)cc1 | inactive | – | 20.5 | – | – |
| COc1ccc2c(c1)OC(C)(C)C(c1ccccc1)=C2c1ccc(OCCN2CCCC2)cc1.Cl | – | – | – | 5 | – |
| COc1ccc2c(c1)OC[C@H](c1ccccc1)[C@H]2c1ccc(OCCN2CCCC2)cc1 (relative stereo) | – | Active | 48.3 | 0.25 | Activity (Rattus norvegicus [6]): Active |
| COc1ccc2c(c1)OC(C)(C)[C@H](c1ccccc1)[C@H]2c1ccc(O)cc1 (relative stereo) | inactive | – | – | – | – |
| CCC1(CC)Oc2cc(OC)ccc2[C@H](c2ccc(OCCN3CCCC3)cc2)[C@H]1c1ccccc1 | – | Active | 46.6 | 5 | Activity (Rattus norvegicus [7]): Active |
| COc1ccc2c(c1)OC(C)(C)[C@H](c1ccccc1)[C@@H]2c1ccc(O)cc1 (relative stereo) | inactive | – | – | – | – |
| COc1ccc(C2=C(c3ccccc3)C(C)(C)Oc3cc(OCCN4CCCC4)ccc32)cc1.Cl | – | – | – | 10 | – |
| CC1(C)Oc2ccccc2C(c2ccc(OCCN3CCCC3)cc2)=C1c1ccccc1.Cl | – | – | – | 10 | – |
| CCC1(CC)Oc2cc(OC)ccc2C(c2ccc(OCCN3CCCC3)cc2)=C1c1ccccc1.Cl | – | Active | 35.4 | 10 | Activity (Rattus norvegicus [8]): Active |
| COc1ccc(C2=C(c3ccc(OC)cc3)C(C)(C)Oc3cc(OC)ccc32)cc1 | inactive | – | – | – | – |
| CCN(CC)CCOc1ccc(C2=C(c3ccccc3)C(C)(C)Oc3cc(OC)ccc32)cc1.Cl | – | Active | 42 | 10 | Activity (Rattus norvegicus [6]): Active |
| COc1ccc(C2=C(c3ccccc3)C(C)(C)Oc3cc(O)ccc32)cc1 | inactive | – | – | – | – |
| CCC1(CC)Oc2cc(OC)ccc2[C@@H](c2ccc(OCCN3CCCC3)cc2)[C@H]1c1ccccc1 | inactive | – | 16.5 | – | – |
| COc1ccc2c(c1)OC[C@H](c1ccccc1)[C@@H]2c1ccc(OCCN2CCCC2)cc1 (relative stereo) | – | Active | 50.6 | 1 | Activity (Rattus norvegicus [9]): Active; Activity (Rattus norvegicus [10]): 43.7 mg; Activity (Rattus norvegicus [11]): Active; Activity (Rattus norvegicus [12]): Active |
| CC1(C)Oc2ccccc2C(c2ccc(O)cc2)=C1c1ccccc1 | inactive | – | – | – | – |
| COc1ccc2c(c1)OC(C)(C)[C@@H](c1ccccc1)[C@@H]2c1ccc(OCCN2CCCC2)cc1 [LEVORMELOXIFENE] | – | Active | 48.3 | 0.25 | Activity (Rattus norvegicus [7]): Active |
| CCC1(CC)Oc2cc(OC)ccc2C(c2ccc(O)cc2)=C1c1ccccc1 | inactive | Active | 39.2 | – | Activity (Rattus norvegicus [8]): Active |
| COc1ccc2c(c1)OCC(c1ccccc1)=C2c1ccc(OCCN2CCCC2)cc1 | – | Active | 37.4 | 0.15 | Activity (Rattus norvegicus [8]): Active |
| COc1ccc2c(c1)OC(C)(C)C(c1ccc(Cl)cc1)=C2c1ccc(O)cc1 | inactive | – | – | – | – |
| COc1ccc2c(c1)OC(C)(C)C(c1ccc(Cl)cc1)=C2c1ccc(OCCN2CCCC2)cc1.Cl | – | – | – | 5 | – |
| CCC1(CC)Oc2cc(OC)ccc2[C@@H](c2ccc(O)cc2)[C@H]1c1ccccc1 (relative stereo) | inactive | – | 14.6 | – | – |
